This is an account of results in article PMC3457684 (Science translational medicine, 2012).

The test system of data set [1] is L. donovani (strain LdBOB) axenic amastigotes. As to the kind of experiment: In vitro drug sensitivity assay, axenic amastigotes. The data set is classed as cell-based. The following applies: Leishmania donovani. The essentials: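 Clonal LdBOB axenic amastigotes were grown at 37 °C in 5% CO₂ in stage-specific medium and cycled between stages after at most 7 passages. Triplicate cultures were seeded at 1 × 10⁵ parasites ml⁻¹ with test compound for 72 h. Resazurin (50 μM) was added, and fluorescence (ex 528, em 590 nm) was read 4 h later. At least three experiments were run; results are weighted mean plus weighted standard deviation.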

A short description of data set [2]: Plasma protein binding by equilibrium dialysis. The data set is classed as in vitro ADME. As to conditions: mouse. A general note: In equilibrium dialysis free small molecules cross a membrane that holds back macromolecules.
A short description of data set [3]: Fexinidazole exposure in mice after acute oral dosing. The data set is classed as in vivo, BALB/c mice. The following applies: single oral dose of fexinidazole 200 mg kg^−1, mouse blood.
Data set [4] relates to L. donovani (strain LdBOB) axenic amastigotes. Put plainly: Cytocidal effect on axenic amastigotes. The data set is classed as cell-based, Leishmania donovani. The following applies: drug at 10 times its EC50 (sulfone 36 μM), wash-out and sub-culture without drug. The essentials: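 Early-log LdBOB axenic amastigotes (~1 × 10⁶ ml⁻¹), grown at 37 °C in 5% CO₂, were exposed to test compound at 36 μM. At intervals, cell density was counted, and samples were removed, washed and resuspended in fresh drug-free medium. Viability of washed parasites was followed for up to 72 h after drug removal to find the point of irreversible toxicity.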

For data set [5], the system named is L. donovani (strain LdBOB) promastigotes. As to the kind of experiment: In vitro drug sensitivity assay, promastigotes. The data set is classed as cell-based, Leishmania donovani. The following applies: for EC50: Leishmania donovani, 72 h, read-out: L. donovani EC50, Promastigote. In a few lines: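 Clonal LdBOB promastigotes were grown at 26 °C in stage-specific medium. Triplicate cultures were seeded at 1 × 10⁵ parasites ml⁻¹ with test compound for 72 h, then given 50 μM resazurin, and fluorescence (ex 528, em 590 nm) was read after 4 h. For isobolograms, mid-log promastigotes received the two metabolites in fixed combinations relative to their respective EC50s. The EC50 of each combination was determined at 72 h (triplicate, mean ± SD) and plotted.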

The subject of data set [6] is L. donovani (strain LdBOB) axenic amastigotes overexpressing L. major nitroreductase. As to the kind of experiment: Drug susceptibility of axenic amastigotes overexpressing L. major nitroreductase. The data set is classed as cell-based, Leishmania donovani. As to conditions: for shift in sensitivity, nitroreductase overexpressing vs wildtype: axenic amastigotes; for EC50: read-out: EC50, axenic amastigotes overexpressing nitroreductase.

The subject of the next data set is L. donovani strain LV9. As to the kind of experiment: In vivo drug sensitivity, mouse model of visceral leishmaniasis. On the set-up: species or system BALB/c mice. As to conditions: oral, once daily for 5 days.
The subject of data set [7] is intracellular L. donovani (LV9) amastigotes in peritoneal mouse macrophages. Put plainly: In macrophage drug sensitivity assay. The data set is classed as cell-based, Leishmania donovani. The following applies: strain LV9, peritoneal mouse macrophages, 72h.
For the next data set, the system named is L. donovani. As to conditions: similar in vivo studies; cited from earlier work.
The mark [8] stands for this setting: 72 h, read-out: L. donovani EC50, Axenic amastigote.
Setting [9] is: read-out: EC50, wildtype axenic amastigotes.

“And” between values parts separate entries of the source, which are not always exact repeats. Equal values may be shown once. Read-outs that look alike come from different tables or passages of the source.

One may read the EC50 as the concentration needed to bring the measured effect to its halfway point. What is called fraction unbound is the share of the substance not bound to proteins or other matrix. A word on the ED50: it is the midpoint of the dose-response relation.

In the case of `Cn1c([N+](=O)[O-])cnc1COc1ccc([S+](C)[O-])cc1` (stereo not drawn) [Fexinidazole sulfoxide, fexinidazole sulfoxide], the EC50 in [1] (setting [8]) stood at 4.5 ± 0.3 µM; in data set [5] it was 3.1 ± 0.1 µM. This compound returned an unbound share (fraction unbound) in [2] of 0.86. In data set [3], the “time blood concentration stays above EC99” value is 8 h. Also, the “exposure time after which no viable parasites could be recovered” value in data set [4] was 30 h. Also, the “interaction in combination (isobologram)” value in [5] (fexinidazole sulfoxide plus sulfone, LdBOB promastigotes, 72h) is reported as “additive”.

As for `CSc1ccc(OCc2ncc([N+](=O)[O-])n2C)cc1` [Fexinidazole, fexinidazole], the EC50 in [1] (setting [8]) turned out to be 2.8 ± 0.1 µM; in data set [5], 5.6 ± 0.2 µM. Also, in data set [2], the fraction unbound stood at 0.15. In addition, the “shift in sensitivity, nitroreductase overexpressing vs wildtype” value in [6] is reported as 19 fold. In addition, the tolerability in mice entry in the data set with L. donovani strain LV9 (up to 200 mg kg^−1) is listed as “well tolerated”. The 50% effective dose (ED50) in the data set on L. donovani strain LV9 (liver parasite burden day 14) is ~12 mg/kg and 11.9 ± 2.3 mg/kg. In addition, the “L. donovani EC50, Amastigote (in macrophages)” value in data set [7] was “inactive”.

Turning to `O.O.O.O.O.O.O.O.O.O=C([O-])[C@@H]1[O][Sb](=[O])([O][Sb]2(=[O])[O][C@H]([C@H](O)CO)[C@H](O)[C@H](C(=O)[O-])[O]2)[O][C@H]([C@H](O)CO)[C@@H]1O.[Na+].[Na+].[Na+]` (stereo partly drawn) [Pentostam], in the data set on L. donovani, the ED50 was 20 mg/kg and the ED90 was 57 mg/kg.

On to `CCCCCCCCCCCCCCCCOP(=O)([O-])OCC[N+](C)(C)C` [Miltefosine, miltefosine], for which the EC50 in [1] (setting [8]) is 4.4 ± 0.2 µM. Also, the fraction unbound in data set [2] came to 0.002. Besides, in data set [5], the EC50 worked out at 6.1 ± 0.3 µM. Moreover, in the data set with L. donovani, the ED50 was 4 mg/kg and the ED90 was 27 mg/kg. For the same compound, in data set [6], the “shift in sensitivity, nitroreductase overexpressing vs wildtype” value was “no concomitant shift” and the concentration giving a half-maximal response (EC50) was determined as 4.9 ± 0.2 µM.

Regarding `CC1CS(=O)(=O)CCN1/N=C/c1ccc([N+](=O)[O-])o1` (stereo not drawn) [nifurtimox], in data set [1] (setting [9]), the EC50 was determined as 5.6 ± 0.2 µM. For the same compound, in data set [6], the “shift in sensitivity, nitroreductase overexpressing vs wildtype” value came to 27 fold and the EC50 worked out at 0.2 ± 0.1 µM.

`Cn1c([N+](=O)[O-])cnc1COc1ccc(S(C)(=O)=O)cc1` [Fexinidazole sulfone, fexinidazole sulfone]: the EC50 in [1] (setting [8]) was found to be 1.6 ± 0.1 µM; in [1] (setting [9]), 4.4 ± 0.1 µM; in data set [5], 4.8 ± 0.1 µM; in [6], 0.23 ± 0.1 µM. In addition, the fraction unbound in [2] was determined as 0.73. The “time blood concentration stays above EC99” value in [3] is on record as “more than 24 h”. Besides, the “exposure time after which no viable parasites could be recovered” value in data set [4] is reported as 30 h. Also, in data set [6], the “shift in sensitivity, nitroreductase overexpressing vs wildtype” value is on record as 19 fold.
